PMI act satM6P: PMI (human) activation, high substrate; coupled PMI enzyme assay, resazurin fluorescence, 20 min; active compounds read high; 1 = untreated enzyme, 0 = substrate-free blank; activation factor at 20 µM; P34949; hit rate 0.34% among 190,000; AID 1216;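 active = activation factor of 2 or more at 20 µM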
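Test system: human phosphomannose isomerase with PGI, G6PDH, diaphorase coupling enzymes / Doses: 20 µM compound, 1% DMSO / Times: enzyme reaction with compound 20 min at room temperature / Measured by: Diaphorase-driven resazurin-to-resorufin fluorescence, excitation 544, emission 590 nm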
ROMK primary: modulates human ROMK potassium channel activity | P48048 | Tet-inducible ROMK, thallium flux fluorescence; actives lie on both sides | B-score at 10 µM | hit rate 2% among 130,000 | AID 1918;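 active = signal ratio slope over the read window, or its plate-corrected B-score, at least 3 SD from the plate mean, either direction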;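 also: B-score of the F/F0 ratio slope over 7 to 12 s after thallium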
Target sequence (P48048 whole entry, looked up): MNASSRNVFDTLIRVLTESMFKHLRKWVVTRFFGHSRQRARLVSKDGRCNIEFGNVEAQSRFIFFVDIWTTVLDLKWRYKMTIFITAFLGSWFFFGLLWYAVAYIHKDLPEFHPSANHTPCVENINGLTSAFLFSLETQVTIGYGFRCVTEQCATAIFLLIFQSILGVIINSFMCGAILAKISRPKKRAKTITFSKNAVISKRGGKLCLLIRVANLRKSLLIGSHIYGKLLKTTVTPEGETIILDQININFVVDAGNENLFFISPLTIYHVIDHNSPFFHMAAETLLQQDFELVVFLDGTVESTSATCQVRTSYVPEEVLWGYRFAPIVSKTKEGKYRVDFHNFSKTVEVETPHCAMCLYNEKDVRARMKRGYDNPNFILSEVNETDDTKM
PMI activator: activators of human phosphomannose isomerase. purified human PMI, coupled resazurin fluorescence, 20 min; active compounds read high; 1 = vehicle control, 0 substrate-free wells. activation factor at 20 µM. hit rate 0.005% among 190,000;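 active = activation factor of 2 or more at 20 µM, relative to plate controls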
Diaph inh CS: counter-screen for diaphorase-based assays: diaphorase inhibitors and chemical oxidizers; diaphorase resazurin-to-resorufin fluorescence, NADH, 16 min; bacterial (C. kluyveri) enzyme, not human; inhibition, % at 20 µM; hit rate 0.69% among 190,000; AID 1217;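 active = primary screen inhibition at 20 µM above a set limit, cut at about 50% in these data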;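 also: plate controls were DMSO with full reaction for no effect and wells lacking NADH for full effect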
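Detection: fluorescence of resorufin formed from resazurin, Ex 544/Em 590 nm; test system: Clostridium kluyveri diaphorase enzyme; amount: 0.14 U/mL diaphorase, enzyme working solution; times: 16-min room-temperature incubation before reading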
G6PDH CS: L. mesenteroides G6PDH inhibition counter-screen; Purified L. mesenteroides G6PDH, diaphorase/resazurin coupled fluorescence, 45 min; inhibition, % at 5 µM; hit rate 0.12% among 200,000; in the data active = inhibition above about 50%
Diaph act CS: diaphorase activation or chemical reduction counter-screen; hit rate 0.005% among 190,000; activation factor at 20 µM; Diaphorase/resazurin coupled assay, resorufin fluorescence, 16 min; active compounds read high; 1 = vehicle wells, 0 = NADH-free wells; AID 1229;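 active = diaphorase activity raised at least twofold by the compound at 20 µM; inactive = activation factor below 2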
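Assay system: Purified diaphorase enzyme from Clostridium kluyveri | Amount: Enzyme 0.07 U/mL final | Dosing: Compound 20 µM once, DMSO 1% | Timing: 16 min reaction at room temperature | Detection: Fluorescence, excitation 544 nm and emission 590 nm | Evaluation: Higher resorufin formation from activation or reduction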
ROMK retest: confirmation of human ROMK potassium channel modulators. shares compounds with ROMK primary. hit rate 54% among 3,000. ROMK thallium flux, fluorescence ratio; active compounds read low. AID 1917. normalized thallium flux (F/F0 slope) at 10 µM;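 active = Flux at 10 µM at least 3 SD below or above vehicle control mean in one or both replicates; inconclusive = no clear call, values can overlap the other calls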
The depositor's hits bear a star; ? = inconclusive; . = not tested or not shown. Only some compounds are listed: those with a hit (about 2.2% of all), similar ones and a draw of the others.

SMILES	PMI act satM6P	ROMK primary	PMI activator	Diaph inh CS	G6PDH CS	Diaph act CS	ROMK retest
CCOCCCNC(=O)c1ccc2c(c1)N=C(CC)c1cc(Br)ccc1S2	0.9	4.1*	0.9	21	6	0.8	0.084
CCOC(=O)c1c(CN2CCN(C)CC2)n(-c2ccccc2)c2cc(Br)c(O)cc12	.	-2.6	.	.	.	.	.
O=C(O)CC(NC(=O)OCc1ccccc1)c1ccccc1 (centres undefined)	1	.	1	13	3	0.9	.
CC(C)(C)NC(=S)N/N=C/c1cccnc1	.	0.037	.	.	.	.	.
CCOC(=O)Cn1nc(C)n(-c2ccc(F)cc2)c1=O	1	0.043	1	3	0	1	.
CC(=O)N1CCN(c2ccc(S(=O)(=O)NCCN(C(C)C)C(C)C)cc2[N+](=O)[O-])CC1	1	0.24	1	6	4	0.9	.
CCN1CCc2c(C#N)c(N3CCCCC3)nc(NCc3ccccc3)c2C1	0.7	-2.6*	0.7	20	-39	0.8	0.066*
CC(CN1CCNCC1)(NS(=O)(=O)c1ccccc1)c1ccccc1 (centres undefined)	1	-4.5*	1	8	8	0.9	0.062*
O=C1NC2(CCCCC2)C(=O)N1Cc1cccc(C(F)(F)F)c1	1	-0.31	1.1	3	-4	1	.
O=[N+]([O-])c1ccc2c(c1)/C(=N\O)c1ccccc1-2	.	-2.9*	.	.	.	.	?
O=C(Cn1nnc2ccccc21)Nc1ccc(Cl)cn1	1.1	0.74	1.1	0	16	1	.
N#Cc1c(Nc2ccc(Cl)cc2)s[nH]c1=O	.	-12*	.	.	.	.	0.065*
CC(Oc1ccccc1F)C(=O)NNC(=O)c1cc2ccccc2o1 (centres undefined)	1	-0.095	1	0	-3	1	.
CC(C)CN(CC(C)C)C(=S)NC1CCCCC1	1.1	-0.4	1.1	5	-1	1	.
CCN1C(=O)/C(=C/c2ccc(C)s2)NC1=S	1.1	4.6*	1.1	39	2	0.6	0.094
Cc1ccc(-c2nc(CSCC(=O)NCCN3CCN(Cc4ccccc4)CC3)c(C)o2)cc1	1	-3.7*	1	2	4	1	?
COc1ccc(/C=C(\C#N)C(=O)N2CCOCC2)cc1Br	0.9	-3.7*	0.9	16	-2	0.8	0.051*
Cc1ccc(NC(=S)N(CCCN2CCCC2)Cc2cccn2Cc2ccc(Cl)cc2)cc1Cl	1.1	.	1	-43	1	1.4	.
CCOC(=O)C1=C(C)OC(N)=C(C#N)C1c1cccc(C)c1 (centres undefined)	0.8	0.064	0.8	16	11	0.8	.
Cc1cccc2cc(CN(CC3CCCO3)C(c3nnnn3Cc3ccco3)C(C)C)c(=O)[nH]c12 (centres undefined)	0.9	-3*	0.8	20	4	0.8	0.071
CCOCCOC(=O)c1[nH]c2c(c1C)C(=O)CC(c1cccs1)C2 (centres undefined)	1.1	5.7*	1.2	-10	5	1.1	0.076
CCOc1ccc(NC(=O)C(C)NS(=O)(=O)c2ccc(NC(C)=O)cc2)cc1 (centres undefined)	0.9	-0.85	1	11	3	0.9	.
CCCOc1ccc(N2C(=O)CC(N(CCOC34CC5CC(CC(C5)C3)C4)C(C)=O)C2=O)cc1 (centres undefined)	0.9	-2.1	0.9	12	12	0.9	.
CC1=CC(C)C2COC(c3ccc[n+](C)c3)C1C2C (centres undefined)	1.1	.	1	5	-15	1	.
COc1cccc(CNC(=O)CSCc2cnn(-c3ccccc3)c2-n2cccc2)c1OC	0.9	-3.3*	0.9	26	3	0.7	0.079
SMILES	PMI act satM6P	ROMK primary	PMI activator	Diaph inh CS	G6PDH CS	Diaph act CS	ROMK retest
O=C(CN1CCN(S(=O)(=O)c2ccc(Cl)s2)CC1)N1CCOCC1	.	-3.2*	.	.	.	.	0.076
CSCCC(=O)N1C(C)CCCC1C(=O)O (centres undefined)	0.9	.	0.9	7	5	0.9	.
COc1ccccc1-c1cc(C(=O)NCCc2ccccc2)no1	1	3.5*	1	6	11	0.9	0.076
COc1ccc(S(=O)(=O)NCc2ccc(F)cc2)cc1OC	1.1	0.43	1	-3	2	1	.
NC(Cc1ccccc1)C(O)(c1ccccc1)c1ccccc1 (centres undefined)	0.9	-1.4	1	8	2	0.9	.
Cc1cc(C(C)(C)C)ccc1NC(=O)CC(C)(C)CC(=O)O	.	1.1	.	.	.	.	.
COc1ccccc1N1CCN(C2CCN(C3CCC(c4ccccc4)CC3)CC2)CC1 (centres undefined)	1	-3.1*	1.1	15	1	0.9	0.061*
CCc1ccc(NC(=O)c2c(C(=O)Nc3ccccc3)sc3nc(C)cc(=O)n23)cc1	1	0.085	0.9	-5	-6	1.1	.
CCOc1ccc2ncc(S(=O)(=O)c3ccc(C)cc3)c(N3CCC4(CC3)OCCO4)c2c1	0.9	.	0.8	22	-20	0.8	0.063*
CCN1C(=O)c2cccc3c(S(=O)(=O)Nc4ccccc4OC)ccc1c23	0.9	.	0.9	51*	0	0.5	0.062*
Cc1ccc(C)c(N=Nc2ccc(O)c3ncccc23)c1	0.5	.	1	23	12	0.8	.
COC(=O)c1c(C)nc(C)c2c(=O)oc3ccccc3c12	1	.	1	-2	11	1	?
COc1ccc([C@H]2[C@H](C(=O)OC(C)(C)C)N3N=Cc4ccccc4C3C23C(=O)c2ccccc2C3=O)c(OC)c1 (some centres undefined)	0.7	.	1.2	19	0	0.8	0.06*
CNC(=O)NC(=O)CSc1nc(-c2cccs2)c(C#N)c(=O)[nH]1	0.9	-0.21	0.9	22	11	0.8	.
CC1=NN(c2ccccc2)C(=O)/C1=C\C=C1/N(C)c2ccccc2C1(C)C	0.9	.	0.8	15	-22	0.9	0.08
CC(C)(C)OC(=O)COc1cc(OCC(=O)OC(C)(C)C)c2c(=O)cc(-c3ccccc3)oc2c1	0.9	.	0.8	23	11	0.8	.
Cc1c(NC(=O)/C(C#N)=C/c2ccc(-c3ccccc3Cl)o2)c(=O)n(-c2ccccc2)n1C	0.9	.	0.8	18	-16	0.8	0.056*
Cc1ccc(NC(C#N)c2ccccc2OCc2ccccc2)cc1 (centres undefined)	1	.	0.9	8	2	0.9	0.095
Cc1cccc(-c2nc(C#N)c(NCC3CCCO3)o2)c1 (centres undefined)	.	-0.92	.	.	.	.	.
Cc1ccc(CSC(Nc2ccc(F)cc2)=C(C#N)C#N)cc1	0.9	-0.86	0.8	31	6	0.7	0.075
